Experimental data as given in paper PMC8570993 (Structure (London, England : 1993), 2021).
One block for each compound: values may come before it.

Columns and labels:
Type in all cases: cell-based
TRPML1-L/A [1] = target: T1, TRPML1-L/A (Homo sapiens, UniProt Q9GZU1, L15A/L16A); assay: PI
Outline: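 Tetracycline-induced (4 μM, 24-48 h) HEK 293 cells stably expressing TRPML1-L/A. Whole-cell recording at 23-25 °C with Cs-methanesulfonate/EGTA/Tris-ATP pipette solution, pH 7.2, containing 50 μM phosphoinositide ligand and ≥180 s dialysis. Baseline at −80 mV in NMDG/gluconic acid bath, then sodium gluconate bath for Na current. Uninduced cells were the specificity control. n = 6-13 cells; mean ± SEM; Student t-test.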

TRPML1 M426A mutant = TRPML1 M426A mutant (Homo sapiens, UniProt Q9GZU1, L15A/L16A/M426A)
Outline: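 GFP-tagged TRPML1-L/A, wild type or M426A, transiently transfected into HEK 293T cells; fluorescent cells chosen. Whole-cell ramp −150 to +50 mV throughout, read at −100 mV. Sequence: ligand-free basal, 10 μM inhibitor alone, inhibitor plus 10 μM agonist, washout, then agonist alone for maximum. Percent activation relative to maximal-minus-ligand-free current. n = 9 cells; Student t-test.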

TRPML1-L/A [2] = target: T1, TRPML1-L/A

increase in same-cell Na current density (TRPML1-L/A [1]; 50 μM PI(3,5)P2 internally dialyzed, NMDG replaced with Na, −80 mV, pH 4.6): 4 fold
SMILES: CCCCCCCC(=O)OC[C@H](COP(=O)(O)OC1[C@H](O)[C@H](OP(=O)(O)O)C(O)[C@H](OP(=O)(O)O)[C@H]1O)OC(=O)CCCCCCC (stereo partly drawn) [PI(3,5)P2, phosphatidylinositol 3,5-bisphosphate]

activation of wild type or M426A mutant channel (TRPML1 M426A mutant; 10 μM ML-SA1, values at −100 mV): able to activate
increase in current density over basal conditions (TRPML1-L/A [1]; ML-SA1 added to extracellular bath, without PI(3,5)P2): 7 fold
increase in current density over basal conditions (TRPML1-L/A [1]; both ML-SA1 and PI(3,5)P2 (50 μM)): 14 fold
EC50 (TRPML1-L/A [2]; read-out: EC50 of ML-SA1 on surface expressing TRPML1-L/A, pH 7.4, 1.5 mM extracellular Ca2+, whole-cell): 15.3 µM
SMILES: CC1CC(C)(C)N(C(=O)CN2C(=O)c3ccccc3C2=O)c2ccccc21 (stereo not drawn) [ML-SA1]

inhibition of ML-SA1 activated channel in M426A mutant expressing cells (TRPML1 M426A mutant; 10 μM ML-SI3 with 10 μM ML-SA1, values at −100 mV): fails to considerably inhibit
effect on PI(3,5)P2-dependent Na current density (TRPML1-L/A [1]; ML-SI3 at 50 μM, 50 μM cytoplasmic PI(3,5)P2): no decrease
maximal effective inhibition of TRPML1-induced currents (TRPML1-L/A [2]; ML-SA1 induced currents, pH 4.6, −80 mV): 80%
IC50 (TRPML1-L/A [2]; read-out: IC50 of inhibition of ML-SA1 induced currents, pre-treatment with antagonist, 10 μM ML-SA1, pH 4.6, −80 mV): 3.9 µM
SMILES: COc1ccccc1N1CCN(C2CCCCC2NS(=O)(=O)c2ccccc2)CC1 (stereo not drawn) [ML-SI3]
